Source: PubChem BioAssay (Johns Hopkins Ion Channel Center)
KCNK3 inh: human KCNK3 channel inhibition, primary screen; O14649; CHO-KCNK3 thallium flux, FluxOR fluorescence; active compounds read low; B-score at 10 µM; 340,000 tested, 0.84% active;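 active = B-score under library mean minus 4 SD, starting fluorescence ratio at most library mean plus 5 SD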;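 also: more negative B-score means stronger inhibition of thallium flux through KCNK3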
KCNK9 block: blocks the human KCNK9 two-pore domain potassium channel; Q9NPC2; HEK293 KCNK9, FluxOR thallium flux fluorescence; active compounds read low; B-score at 10 µM; 310,000 tested, 1.2% active; AID 488922;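 active = ratio B-score over 3 SD below the library mean, with starting fluorescence within 5 SD of its mean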;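 also: negative B-score means less thallium flux so channel inhibition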
KCNQ1 act: potentiators or activators of human KCNQ1 potassium channel. CHO-K1 KCNQ1, thallium flux FluxOR fluorescence; active compounds read high. B-score at 10 µM. 310,000 tested, 0.35% active;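 active = fluorescence ratio B-score, a plate-corrected score, at least three library SD, with initial intensity B-score within 5 SD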
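Assay system: stable KCNQ1 CHO-K1 line; medium: assay buffer, equal DMSO in all wells; timing: 90 min dye loading and 20 min compound exposure, both at room temperature; technique: kinetic FluxOR thallium fluorescence, 10-s 1-Hz baseline, 110-s post-stimulus read; read-out basis: B score of baseline-normalized fluorescence ratio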
hERG protect: shields human hERG channel from block by proarrhythmic agents | 310,000 tested, 0.51% active | CHO-hERG, FluxOR thallium flux, dofetilide IC70 present | activation (rescue from dofetilide block), less the hit threshold, % at 10 µM | Q12809;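 active = activation above the mean of controls blocked by dofetilide plus 5 SD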;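 also: thallium influx through hERG after potassium depolarization seen as dye fluorescence rise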
Target sequence (Q12809 whole entry, looked up): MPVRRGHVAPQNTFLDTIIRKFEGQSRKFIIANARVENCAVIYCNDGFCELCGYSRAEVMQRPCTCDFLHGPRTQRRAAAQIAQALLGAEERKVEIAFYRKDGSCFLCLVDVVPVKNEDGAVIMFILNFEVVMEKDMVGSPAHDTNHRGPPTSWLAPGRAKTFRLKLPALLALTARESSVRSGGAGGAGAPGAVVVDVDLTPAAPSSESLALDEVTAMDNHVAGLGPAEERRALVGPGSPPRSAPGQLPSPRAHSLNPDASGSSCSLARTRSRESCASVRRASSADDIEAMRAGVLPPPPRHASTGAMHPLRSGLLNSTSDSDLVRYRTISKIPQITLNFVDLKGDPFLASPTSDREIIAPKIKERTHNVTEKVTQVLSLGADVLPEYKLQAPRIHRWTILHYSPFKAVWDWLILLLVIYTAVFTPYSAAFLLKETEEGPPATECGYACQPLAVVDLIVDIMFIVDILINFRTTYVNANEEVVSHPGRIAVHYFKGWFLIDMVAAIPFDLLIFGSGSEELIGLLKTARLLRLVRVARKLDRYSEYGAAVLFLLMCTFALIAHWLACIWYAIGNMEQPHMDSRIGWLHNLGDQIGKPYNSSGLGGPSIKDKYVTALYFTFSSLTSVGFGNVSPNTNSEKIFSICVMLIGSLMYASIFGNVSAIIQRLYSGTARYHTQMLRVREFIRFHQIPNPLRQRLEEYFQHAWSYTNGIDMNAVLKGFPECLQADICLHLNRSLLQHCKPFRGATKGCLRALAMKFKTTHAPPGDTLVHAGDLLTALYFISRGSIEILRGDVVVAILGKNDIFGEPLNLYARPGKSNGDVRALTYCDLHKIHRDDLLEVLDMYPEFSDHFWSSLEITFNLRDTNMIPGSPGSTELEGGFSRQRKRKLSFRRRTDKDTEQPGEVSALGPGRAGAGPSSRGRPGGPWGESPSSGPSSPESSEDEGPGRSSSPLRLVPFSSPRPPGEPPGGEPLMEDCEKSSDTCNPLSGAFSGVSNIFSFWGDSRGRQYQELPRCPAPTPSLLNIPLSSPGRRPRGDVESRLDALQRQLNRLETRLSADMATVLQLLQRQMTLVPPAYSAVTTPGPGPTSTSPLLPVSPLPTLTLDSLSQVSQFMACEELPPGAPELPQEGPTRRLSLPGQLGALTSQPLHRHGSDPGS
Kir21 inh: blocks the mouse Kir2.1 inward-rectifier potassium channel; HEK293-Kir2.1, FluxOR thallium flux fluorescence; active compounds read low; 310,000 tested, 0.85% active; B-score at 10 µM; AID 1672; P35561;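 active = fluorescence ratio B-score at or below minus 3 SD of library scores, with starting-brightness B-score within 2 SD, cut at about -4.2 in these data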;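 also: channel flux triggered by added potassium and thallium sulfate stimulus; B-score of peak minus minimum fluorescence over baseline after thallium stimulus; more negative B-score means stronger Kir2.1 block with less thallium influx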
KCNQ1 inh: inhibitors of human KCNQ1 potassium channel. CHO-K1 KCNQ1, FluxOR thallium flux fluorescence; active compounds read high. P51787. 310,000 tested, 1.3% active. B-score at 10 µM. AID 2642;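 active = compounds whose thallium flux B-score, printed positive for inhibition, exceeds three library SD while starting fluorescence stays within three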;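 also: channel opened by potassium depolarization with thallium stimulus after 20 min compound exposure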
KCNQ1 block val: human KCNQ1 channel inhibition, validation assay; shares compounds with KCNQ1 inh; KCNQ1 cell line, FluxOR thallium flux fluorescence; inhibition, % at 10 µM; 1,600 tested, 93% active;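 active = primary screen active, with duplicate mean exceeding buffer control mean plus 3 SD of buffer wells, cut at about 28% in these data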
CHO Tl flux: KCNQ1 inhibitor counter-screen hit in parental CHO cells. AID 588366. parental CHO-K1, FluxOR thallium flux fluorescence ratio; active compounds read low; zero means no signal rise above baseline. fluorescence ratio (Tl flux) at 10 µM. 1,600 tested, 21% active. shares compounds with KCNQ1 inh;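 active = mean of duplicate thallium-flux fluorescence ratios in parental host cells more than 5 SD below the buffer control mean, cut at about 0.38 in these data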;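 also: ratio is peak minus minimum fluorescence divided by baseline fluorescence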
KCNQ1 APC inh: blocks human KCNQ1 current in automated patch clamp; shares compounds with KCNQ1 inh; KCNQ1-CHO cells; calls only at 10 µM; 490 tested, 20% active; AID 624120;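 active = KCNQ1 current drop exceeding 3 SD of negative control wells, seen in both duplicate runs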;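 also: steady state current during a 2 s step from -80 to +40 mV; negative values mean current inhibition and positive values mean potentiation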
KCNQ2 spec: rat KCNQ2 inhibition in KCNQ1 inhibitor specificity screen. AID 651746. KCNQ2 cells, FluxOR thallium flux fluorescence. 1,600 tested, 71% active. inhibition, % at 10 µM. shares compounds with KCNQ1 inh;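 active = mean percent inhibition of the KCNQ2 thallium signal more than 5 SD above the buffer-only control wells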;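 also: KCNQ2 expressed in CHO cells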
KCNQ1 KCNE1 spec: selectivity of KCNQ1 inhibitors: inhibition of human KCNQ1/KCNE1 channel; shares compounds with KCNQ1 inh; KCNQ1/KCNE1 cells, FluxOR thallium flux fluorescence; inhibition, % at 10 µM; 1,600 tested, 77% active; AID 652147;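 active = mean percent inhibition of duplicate wells above the buffer-only control mean plus 3 SD of those controls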
Large screens that a line does not name were inactive (follow-up assays come after a bar, where shown). In the library only some 3.7% were active in any assay of this set; here they are far more common.

CC(C)OC(=O)CSc1nc(C(C)C)nc2ccccc12	none
COc1ccc(-c2cc(C(F)(F)F)nc(-n3ccnc3C)n2)cc1	none
COc1ccc(C(=O)NC(=S)N2CCCCC2)cc1	none
COc1ccc(O)c(CN2CCCC(C(=O)Nc3cccc(-n4cccn4)c3)C2)c1 (centres undefined)	none
COc1ccccc1NC(=O)CSc1nc2ccccc2nc1N1CC(C)OC(C)C1 (centres undefined)	KCNQ1 inh 8 | KCNQ1 block val 85.5 | CHO Tl flux inactive | KCNQ2 spec 105.7% | KCNQ1 KCNE1 spec 118.5%
Cc1csc(NC(=O)C(C)Oc2ccc(Cl)cc2C)n1 (centres undefined)	none (no result: KCNK9 block, KCNQ1 act, hERG protect, Kir21 inh, KCNQ1 inh)
CCc1nc2c(c(=O)[nH]1)C1(CCCC1)Cc1ccccc1-2	none
Cc1ccc(OCC(=O)Nc2ccccc2N2CCCC2)c(C)c1	none
CCCCCCCCNc1ncnc2ccccc12	Kir21 inh -8, KCNQ1 inh 9 | KCNQ1 block val 125.0 | CHO Tl flux 0.372 | KCNQ2 spec 75.7% | KCNQ1 KCNE1 spec 117.5%
CCN1/C(=C\c2ccc3cc(C)ccc3[n+]2CC)Sc2cc(C)c(C)cc21	KCNQ1 inh 17 | KCNQ1 block val 169.5 | CHO Tl flux 0.259 | KCNQ2 spec inactive | KCNQ1 KCNE1 spec inactive
CC1CC(C)CN(CC(=O)N2CCCc3c2c(=O)oc2ccc(OCc4ccccc4)cc32)C1 (centres undefined)	KCNQ1 inh 9 | KCNQ1 block val 110 | CHO Tl flux inactive | KCNQ2 spec 100% | KCNQ1 KCNE1 spec 151%
Cc1cccc(C)c1NC(=O)/C(C#N)=C/c1cccs1	none
Cn1c(=O)c(=O)n(C)c2cc(S(=O)(=O)N3CCC(Cc4ccccc4)CC3)ccc21	none
O=C1CCCCC1C(Nc1ccc(Br)cc1)c1ccccc1 (centres undefined)	KCNK9 block -6.6, KCNQ1 inh 8 | KCNQ1 block val 126 | CHO Tl flux inactive | KCNQ1 APC inh active | KCNQ2 spec 89% | KCNQ1 KCNE1 spec 172%
COC(C/C=C\[C@H](O)[C@@H](C)OCc1ccccc1)OC	none
CC(=O)NNC(=S)NC(=O)C(c1ccccc1)c1ccccc1	none
CCCCNS(=O)(=O)c1cc2c3c(c1)CCN3C(=O)CC2	none
CC(NC(=O)c1ccc(S(=O)(=O)N(C)C)cc1)c1ccc(-n2ccnc2)cc1 (centres undefined)	none
S=C(Nc1ccc(Cl)c(Cl)c1)NC1CCCCC1	KCNQ1 inh 6 | KCNQ1 block val 69.0 | CHO Tl flux inactive | KCNQ2 spec inactive | KCNQ1 KCNE1 spec inactive
Cc1cccc(C)c1OCC(O)CN(Cc1ccccc1O)C1CCCCC1 (centres undefined)	KCNQ1 inh 7 | KCNQ1 block val 94 | CHO Tl flux inactive | KCNQ1 APC inh active | KCNQ2 spec 114% | KCNQ1 KCNE1 spec 55%
CC(C)(C)OC(=O)NCCCC1=CC2=CC(=O)C(C)(O)C(=O)C2=CO1 (centres undefined)	none (no result: KCNK3 inh)
COc1ccc(C(=O)NCc2nnc(SCC(=O)Nc3nc4ccc(C)cc4s3)o2)cc1OC	none
CC(C)NC(=O)[C@H](CSCc1ccccc1)N1Cc2ccccc2C1=O	none
CCOc1ccc2[nH]c3c(NCC(C)C)ncnc3c2c1	KCNQ1 inh 6 | KCNQ1 block val 69 | CHO Tl flux inactive | KCNQ2 spec 94% | KCNQ1 KCNE1 spec 70%
O=C1N(Cc2cccc(Cl)c2)C[C@@H]2C[C@@H](c3cccn3-c3ccccn3)N3CCC[C@@]123	KCNQ1 inh 6 | KCNQ1 block val 65 | CHO Tl flux inactive | KCNQ2 spec 63% | KCNQ1 KCNE1 spec 46%
CCCCNc1c2c3c(cccc3n(C)c1=O)C(=O)c1ccccc1-2	KCNQ1 inh 29 | KCNQ1 block val active | CHO Tl flux 0.013 | KCNQ2 spec inactive | KCNQ1 KCNE1 spec inactive
COCCNC(=O)CNC(=S)N(CCCN1CCOCC1)Cc1cccs1	none
COc1ccc(-c2csc(NC(=O)C3CCN(c4ncnc5sc(C)c(C)c45)CC3)n2)cc1OC	KCNQ1 inh 9 | KCNQ1 block val 122 | CHO Tl flux inactive | KCNQ1 APC inh inactive | KCNQ2 spec 83% | KCNQ1 KCNE1 spec 103%
O=C(c1ccc(N2CCCCC2)c([N+](=O)[O-])c1)N(Cc1ccccc1)c1ccccn1	none
FC(F)(F)c1ccc(NC(=S)NC2CCCCC2)cc1	KCNQ1 inh 7 | KCNQ1 block val 65.0 | CHO Tl flux inactive | KCNQ2 spec 59.3% | KCNQ1 KCNE1 spec 37.0%
COc1ccc(CNC(=O)C2CCN(C(=O)c3csc(Nc4ccc(C)cc4)n3)CC2)cc1	none
Cc1cccc(NC(=O)CSc2nc3ccccc3nc2N2CCCCC2)c1	KCNQ1 inh 8 | KCNQ1 block val 84.0 | CHO Tl flux inactive | KCNQ2 spec 107.0% | KCNQ1 KCNE1 spec 121.5%
NS(=O)(=O)c1ccc(CCNC(=O)c2ccc(OCC3CCCO3)cc2)cc1 (centres undefined)	none
Cc1cc(C)c(-c2cc(NC(=O)CSc3n[nH]c(N)n3)n(-c3ccccc3)n2)cc1C	KCNQ1 inh 7 | KCNQ1 block val 78.5 | CHO Tl flux inactive | KCNQ2 spec 89.0% | KCNQ1 KCNE1 spec 127.5%
O=Nc1c(O)n(Cc2cccc(C(F)(F)F)c2)c2ccccc12	none
C=CCN(CC=C)C(=S)NC(=O)/C=C/c1ccccc1	none
Cc1nc(C(C)N(C)Cc2nc(-c3ccc4c(c3)OCO4)no2)c(C)s1 (centres undefined)	none
Cn1c(SCC(=O)Nc2cc(Cl)cc(Cl)c2)nnc1-c1ccc2nonc2c1	none
Cc1cc(N=Cc2c(O)n(-c3cccc(Cl)c3)c(=O)c3ccccc23)no1	none
O=C(NCc1ccco1)c1cccc(Nc2nc3ccc(Br)cc3[nH]2)c1	KCNQ1 inh 8 | KCNQ1 block val 163 | CHO Tl flux 0.33 | KCNQ2 spec 128% | KCNQ1 KCNE1 spec active
